{"source": "ChEMBL document CHEMBL1134646", "about": "“Quadruplex-interactive agents as telomerase inhibitors: synthesis of porphyrins and structure-activity relationship for the inhibition of telomerase” (J Med Chem, 2001)", "key": {"[1]": {"molecular_target": "T1, Telomerase reverse transcriptase (Homo sapiens, UniProt O14746)", "T1 sequence (O14746 whole entry)": "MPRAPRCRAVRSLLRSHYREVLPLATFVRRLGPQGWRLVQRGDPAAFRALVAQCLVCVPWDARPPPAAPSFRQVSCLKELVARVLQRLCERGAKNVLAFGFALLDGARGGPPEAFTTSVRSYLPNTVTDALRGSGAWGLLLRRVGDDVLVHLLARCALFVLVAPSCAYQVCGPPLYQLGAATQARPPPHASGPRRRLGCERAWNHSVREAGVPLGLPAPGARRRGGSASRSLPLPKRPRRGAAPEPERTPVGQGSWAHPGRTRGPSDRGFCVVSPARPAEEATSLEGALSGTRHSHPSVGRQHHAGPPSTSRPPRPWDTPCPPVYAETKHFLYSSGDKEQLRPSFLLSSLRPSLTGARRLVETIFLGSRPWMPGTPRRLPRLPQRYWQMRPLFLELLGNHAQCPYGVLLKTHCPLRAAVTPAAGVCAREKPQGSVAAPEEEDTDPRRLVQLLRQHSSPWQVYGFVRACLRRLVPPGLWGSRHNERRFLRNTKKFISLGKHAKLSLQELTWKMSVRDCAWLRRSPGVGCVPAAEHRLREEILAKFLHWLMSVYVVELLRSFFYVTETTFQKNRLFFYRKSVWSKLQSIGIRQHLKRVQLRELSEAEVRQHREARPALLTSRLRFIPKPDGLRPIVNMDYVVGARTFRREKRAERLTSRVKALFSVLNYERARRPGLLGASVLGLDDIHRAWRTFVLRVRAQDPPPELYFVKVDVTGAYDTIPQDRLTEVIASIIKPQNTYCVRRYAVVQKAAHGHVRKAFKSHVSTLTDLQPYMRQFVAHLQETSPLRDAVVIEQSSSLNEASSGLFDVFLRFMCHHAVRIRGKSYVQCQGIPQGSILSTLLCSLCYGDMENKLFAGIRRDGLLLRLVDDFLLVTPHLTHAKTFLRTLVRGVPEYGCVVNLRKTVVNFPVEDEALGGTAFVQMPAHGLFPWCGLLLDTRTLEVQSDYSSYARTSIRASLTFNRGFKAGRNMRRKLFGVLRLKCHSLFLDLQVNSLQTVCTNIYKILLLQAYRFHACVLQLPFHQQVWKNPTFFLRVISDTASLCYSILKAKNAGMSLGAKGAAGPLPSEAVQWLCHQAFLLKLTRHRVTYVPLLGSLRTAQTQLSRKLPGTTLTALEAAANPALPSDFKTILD", "experiment": "Percentage inhibition of human telomerase at 25 uM concentration in HeLa cell", "format": "cell-based", "procedure,_shortened": "(§1)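 HeLa cell extract (60 µg total protein) as the telomerase source in a primer-extension assay with 1 µM 5′-biotinylated (TTAGGG)3 primer, 1.2 µM 32P-dGTP, and 1 mM each of dATP and dTTP. Buffer was Tris-OAc at pH 8.5 with KOAc, MgCl2, BME and spermidine. Porphyrin was fixed at 25 µM and reactions ran at 37 °C for 30 min. Products were run on 8% denaturing PAGE and quantified by autoradiogram densitometry, giving % inhibition relative to a porphyrin-free control.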"}, "[2]": {"molecular_target": "T1, Telomerase reverse transcriptase", "experiment": "Apparent telomerase inhibition by G-quadruplex mechanism"}, "[3]": {"molecular_target": "T1, Telomerase reverse transcriptase", "experiment": "Effect of substituent bulk on telomerase inhibition at 25 uM", "procedure,_shortened": "as §1"}, "[4]": {"molecular_target": "T1, Telomerase reverse transcriptase", "experiment": "Effect of varying the number and disposition of charged groups around the compound nucleus on telomerase inhibition at 25 uM", "procedure,_shortened": "as §1"}, "[5]": {"molecular_target": "T1, Telomerase reverse transcriptase", "experiment": "Effect of uncharged hydrogen bonding group on telomerase inhibition at 25 uM", "procedure,_shortened": "as §1"}, "[6]": {"molecular_target": "T1, Telomerase reverse transcriptase", "experiment": "Effect of combination of charged and hydrogen bonding groups on telomerase inhibition at 25 uM", "procedure,_shortened": "as §1"}, "[7]": {"molecular_target": "T1, Telomerase reverse transcriptase", "experiment": "Dependence of telomerase inhibition on the ability to stack with G-tetrads", "conditions": "concentration not given here", "procedure,_shortened": "as §1"}, "[8]": {"molecular_target": "T1, Telomerase reverse transcriptase", "experiment": "Effect of meso group on telomerase inhibition at 25 uM", "procedure,_shortened": "as §1"}, "[9]": {"molecular_target": "T1, Telomerase reverse transcriptase", "experiment": "Apparent telomerase inhibition by mixed mechanism"}}, "note": "Values joined by “and” are separate entries in the source; they are usually repeats but may differ in a detail not shown here. Equal entries are not always repeated."}
{"smiles": "CC1=C(CCNCCN)c2cc3[nH]c(cc4[nH]c(cc5nc(cc1n2)C(C)=C5CCNCCN)c(C)c4CCNCCN)c(CCNCCN)c3C", "values": [{"measurement": "inhibition", "setting": "[1]", "value": 0, "unit": "%"}]}
{"smiles": "C[n+]1ccc(-c2c3nc(c(-c4cc[n+](C)cc4)c4ccc([nH]4)c(-c4cc[n+](C)cc4)c4nc(c(-c5cc[n+](C)cc5)c5ccc2[nH]5)C=C4)C=C3)cc1", "note": "[TMPYP4 CHLORIDE]", "values": [{"measurement": "IC50", "setting": "[2]", "value": "6.25 µM and 10 µM"}]}
{"smiles": "C[n+]1ccc(-c2c3nc(c(-c4cc[n+](C)cc4)c4ccc([nH]4)c(-c4cc[n+](C)cc4)c4ccc([nH]4)c(-c4cc[n+](C)cc4)c4nc2C=C4)C=C3)cc1", "values": [{"measurement": "inhibition", "setting": "[3]", "value": 60, "unit": "%"}, {"measurement": "inhibition", "setting": "[4]", "value": 62, "unit": "%"}, {"measurement": "inhibition", "setting": "[5]", "value": 60, "unit": "%"}, {"measurement": "inhibition", "setting": "[6]", "value": 60, "unit": "%"}, {"measurement": "inhibition", "setting": "[7]", "value": 66, "unit": "%"}, {"measurement": "inhibition", "setting": "[8]", "value": 67, "unit": "%"}]}
{"smiles": "C[n+]1cccc(-c2c3nc(c(-c4cc5ccccc5[n+](C)c4)c4ccc([nH]4)c(-c4ccc[n+](C)c4)c4nc(c(-c5cc6ccccc6[n+](C)c5)c5ccc2[nH]5)C=C4)C=C3)c1", "values": [{"measurement": "IC50", "setting": "[9]", "value": 10, "unit": "µM"}]}
{"smiles": "C[n+]1cccc(-c2c3nc(c(-c4ccc[n+](C)c4)c4ccc([nH]4)c(-c4ccc[n+](C)c4)c4ccc([nH]4)c(-c4ccc[n+](C)c4)c4nc2C=C4)C=C3)c1", "values": [{"measurement": "inhibition", "setting": "[3]", "value": 50, "unit": "%"}, {"measurement": "IC50", "setting": "[2]", "value": "25 µM and 12 µM"}]}
{"smiles": "OCC[n+]1ccc(-c2c3nc(c(-c4cc[n+](CCO)cc4)c4ccc([nH]4)c(-c4cc[n+](CCO)cc4)c4ccc([nH]4)c(-c4cc[n+](CCO)cc4)c4nc2C=C4)C=C3)cc1", "values": [{"measurement": "IC50", "setting": "[9]", "value": 30, "unit": "µM"}]}
{"smiles": "C[n+]1ccc(-c2c3nc(c(-c4ccc(C(=O)NCCBr)cc4)c4nc(c(-c5cc[n+](C)cc5)c5ccc([nH]5)c(-c5cccc(C(=O)NCCBr)c5)c5ccc2[nH]5)C=C4)C=C3)cc1", "values": [{"measurement": "IC50", "setting": "[9]", "value": 15, "unit": "µM"}]}
{"smiles": "C[n+]1cc(-c2c3nc(c(-c4cc5ccccc5[n+](C)c4)c4ccc([nH]4)c(-c4cc5ccccc5[n+](C)c4)c4ccc([nH]4)c(-c4cc5ccccc5[n+](C)c4)c4nc2C=C4)C=C3)cc2ccccc21", "values": [{"measurement": "inhibition", "setting": "[3]", "value": 28, "unit": "%"}, {"measurement": "inhibition", "setting": "[4]", "value": 37, "unit": "%"}, {"measurement": "inhibition", "setting": "[5]", "value": 28, "unit": "%"}, {"measurement": "inhibition", "setting": "[6]", "value": 30, "unit": "%"}, {"measurement": "inhibition", "setting": "[7]", "value": 14, "unit": "%"}, {"measurement": "inhibition", "setting": "[8]", "value": 32, "unit": "%"}]}
{"smiles": "C[n+]1cccc(-c2c3ccc([nH]3)c(-c3cc4ccccc4[n+](C)c3)c3nc(c(-c4cc5ccccc5[n+](C)c4)c4nc(c(-c5cc6ccccc6[n+](C)c5)c5ccc2[nH]5)C=C4)C=C3)c1", "values": [{"measurement": "IC50", "setting": "[9]", "value": 5, "unit": "µM"}]}
